Columns and labels:
[1] = AUC (0 to 6 hrs) in rat at 10 mg/kg, po; format: ADME, organism-based; set-up: time < 6 hr, dose 10 mg/kg, route oral; conditions: plasma
Method in brief: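 Rats were dosed orally at 10 mpk in 0.4% methylcellulose, n=2 per compound. Plasma was sampled at 8 time points up to 6 h, and exposure was reported as AUC0-6 h.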

[2] = Cytotoxicity against human hepatoma cells assessed as decrease in GADPH RNA level after 3 days by Rt-PCR analysis; format: cell-based
Hepatitis C virus = assay: Antiviral activity against Hepatitis C virus 1b con1 infected in human hepatoma cells assessed as decrease in replicon RNA level after 3 days by RT-PCR analysis; format: functional, organism-based, Hepacivirus hominis; conditions: genotype 1b Con1, 72 h
Method in brief: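 Con1 genotype 1b replicon cells were seeded at 5000 cells/well one day before treatment. Compound in DMSO was added (final 0.5% DMSO, 10% FBS) as 10 serial twofold dilutions in triplicate. Cells were harvested 3 days after dosing. Replicon RNA was quantified by real-time RT-PCR (Taqman), normalized to GAPDH RNA, and EC50 was calculated.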

[3] = Cytotoxicity against human hepatoma cells after 3 days by MTS assay; format: cell-based
Method in brief: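 MTS cell proliferation assay on replicon cells handled as in the replicon activity assay (seeded one day before, 0.5% DMSO, 10% FBS, serial dilutions), read 3 days after dosing. CC50 is the concentration giving 50% inhibition relative to vehicle-treated cells.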

[4] = Drug uptake in rat liver at 10 mg/kg, po at 6 hrs; format: ADME, organism-based; set-up: dose 10 mg/kg, route oral; conditions: read-out: Drug uptake
Method in brief: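 Rats were dosed orally at 10 mpk in 0.4% methylcellulose, n=2. Animals were sacrificed at 6 h, and liver was harvested and processed to measure compound concentration (liver C6 h).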

[5] = Cytotoxicity against human hepatoma cells assessed as inhibition of [14C]thymidine incorporation after 3 days by TopCount analysis; format: cell-based
Method in brief: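 Replicon cells were seeded in scintillating microplates one day before treatment. Compound dilutions in triplicate were added with [methyl-14C]-thymidine (final 0.5 uCi/mL) and incubated 3 days. Incorporated label was counted by scintillation proximity. DNA CC50 is the concentration giving 50% inhibition of thymidine incorporation versus vehicle-treated cells.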

AUC(0-t) at 6 h [1] | EC50 (Hepatitis C virus) | concentration at 6 h [4] | Compound | CC50 at 72 h [2] | CC50 at 72 h [3] | CC50 at 72 h [5]
0.8 µM·h | 0.02 µM | 1260 ng/g | CCCc1nccc2sc(-c3c(C)nc(N[C@H](C)c4ccc(OC(F)(F)F)cc4)nc3N[C@@H]3C[C@H](CO)[C@@H](O)[C@H]3O)nc12 | 13 µM | 13 µM | 
3.2 µM·h | 0.026 µM | 8500 ng/g | Cc1nc(N[C@H](C)c2ccc(OC(F)(F)F)cc2)nc(N[C@@H]2C[C@H](CO)[C@@H](O)[C@H]2O)c1-c1nc2c(C(C)C)nccc2s1 | 11 µM | 10 µM | 
3.2 µM·h | 0.026 µM | 4400 ng/g | Cc1nc(N[C@H](C)c2ccc(OC(F)(F)F)cc2)nc(N[C@@H]2C[C@H](CO)[C@@H](O)[C@H]2O)c1-c1nc2c(CC(C)(C)C)nccc2s1 | 10 µM | 13 µM | 
3.3 µM·h | 0.016 µM | 4900 ng/g | Cc1nc(N[C@H](C)c2ccc(OC(F)(F)F)cc2)nc(N[C@@H]2C[C@H](CO)[C@@H](O)[C@H]2O)c1-c1nc2c(C3CCC3)nccc2s1 | 5 µM | 5 µM | 
 | 0.059 µM |  | COC(=O)CCc1nccc2sc(-c3c(C)nc(N[C@H](C)c4ccc(OC(F)(F)F)cc4)nc3N[C@@H]3C[C@H](CO)[C@@H](O)[C@H]3O)nc12 | 23 µM | 14 µM | 
0.4 µM·h | 0.034 µM | 16 ng/g | Cc1nc(N[C@H](C)c2ccc(OC(F)(F)F)cc2)nc(N[C@@H]2C[C@H](CO)[C@@H](O)[C@H]2O)c1-c1nc2c(CCC#N)nccc2s1 | 12 µM | 12 µM | 
 | 0.037 µM |  | Cc1nc(N[C@H](C)c2ccc(OC(F)(F)F)cc2)nc(N[C@@H]2C[C@H](CO)[C@@H](O)[C@H]2O)c1-c1nc2c(N)nccc2s1 | 25 µM | > 25 µM | 
 | 0.038 µM |  | Cc1cc2sc(-c3c(C)nc(N[C@H](C)c4ccc(OC(F)(F)F)cc4)nc3N[C@@H]3C[C@H](CO)[C@@H](O)[C@H]3O)nc2cn1 | 25 µM | > 25 µM | 
5.6 µM·h | 0.043 µM | 9800 ng/g | Cc1cc2sc(-c3c(C)nc(N[C@H](C)c4ccc(OC(F)(F)F)cc4)nc3N[C@@H]3C[C@H](CO)[C@@H](O)[C@H]3O)nc2c(C)n1 | 20 µM | 12 µM | 
25 µM·h | 0.264 µM | 257 ng/g | CCc1nc(C)cc2sc(-c3c(C)nc(N[C@H](C)c4ccc(OC(F)(F)F)cc4)nc3N[C@@H]3C[C@H](CO)[C@@H](O)[C@H]3O)nc12 | 23 µM | 24 µM | 
 | 0.703 µM |  | Cc1cc2sc(-c3c(C)nc(N[C@H](C)c4ccc(OC(F)(F)F)cc4)nc3N[C@@H]3C[C@H](CO)[C@@H](O)[C@H]3O)nc2c(C2CC2)n1 | 21 µM | 24 µM | 
 | 0.069 µM |  | CCc1cc2sc(-c3c(C)nc(N[C@H](C)c4ccc(OC(F)(F)F)cc4)nc3N[C@@H]3C[C@H](CO)[C@@H](O)[C@H]3O)nc2c(CC)n1 | 12 µM | 13 µM | 
0.3 µM·h | 0.052 µM |  | CNc1nc(C)c(-c2nc3cnccc3s2)c(N[C@@H]2C[C@H](CO)[C@@H](O)[C@H]2O)n1 | 14 µM | 20 µM | 
7.5 µM·h | 0.557 µM | 1400 ng/g | Cc1nc(N(C)C)nc(N[C@@H]2C[C@H](CO)[C@@H](O)[C@H]2O)c1-c1nc2cnccc2s1 | 25 µM | > 25 µM | 
 | 0.016 µM |  | Cc1nc(NCC(F)(F)F)nc(N[C@@H]2C[C@H](CO)[C@@H](O)[C@H]2O)c1-c1nc2cnccc2s1 | 25 µM | > 25 µM | 
 | 0.124 µM |  | Cc1nc(N)nc(N[C@@H]2C[C@H](CO)[C@@H](O)[C@H]2O)c1-c1nc2cnccc2s1 | 25 µM | 18 µM | 
0.4 µM·h | 0.008 µM | 192 ng/g | Cc1nc(NCC2CC2)nc(N[C@@H]2C[C@H](CO)[C@@H](O)[C@H]2O)c1-c1nc2cnccc2s1 | 3 µM | 5 µM | 
0.2 µM·h | 0.009 µM | 368 ng/g | CCOCCNc1nc(C)c(-c2nc3cnccc3s2)c(N[C@@H]2C[C@H](CO)[C@@H](O)[C@H]2O)n1 | 25 µM | 16 µM | 
1.4 µM·h | 0.125 µM | 276 ng/g | Cc1nc(NC2CC2)nc(N[C@@H]2C[C@H](CO)[C@@H](O)[C@H]2O)c1-c1nc2cnccc2s1 | 25 µM | 19 µM | 

AUC(0-t) at 6 h [1] | EC50 (Hepatitis C virus) | concentration at 6 h [4] | Compound | CC50 at 72 h [2] | CC50 at 72 h [3] | CC50 at 72 h [5]
 | 1.68 µM |  | Cc1nc(NCC2CCN(C)CC2)nc(N[C@@H]2C[C@H](CO)[C@@H](O)[C@H]2O)c1-c1nc2cnccc2s1 | 25 µM | > 25 µM | 
0.2 µM·h | 0.168 µM | 29 ng/g | Cc1nc(Nc2ccccc2)nc(N[C@@H]2C[C@H](CO)[C@@H](O)[C@H]2O)c1-c1nc2cnccc2s1 | 25 µM | > 25 µM | 
 | 0.003 µM |  | Cc1nc(NCc2ccccc2)nc(N[C@@H]2C[C@H](CO)[C@@H](O)[C@H]2O)c1-c1nc2cnccc2s1 | 25 µM | 14 µM | 
 | 0.001 µM |  | Cc1nc(NCc2c(F)cccc2F)nc(N[C@@H]2C[C@H](CO)[C@@H](O)[C@H]2O)c1-c1nc2cnccc2s1 | 4 µM | 10 µM | 
 | 0.003 µM |  | Cc1nc(NCc2ccc(OC(F)(F)F)cc2)nc(N[C@@H]2C[C@H](CO)[C@@H](O)[C@H]2O)c1-c1nc2cnccc2s1 | 25 µM | 25 µM | 
0.1 µM·h | 0.012 µM | 100 ng/g | COc1cc(CCNc2nc(C)c(-c3nc4cnccc4s3)c(N[C@@H]3C[C@H](CO)[C@@H](O)[C@H]3O)n2)cc(OC)c1 | 25 µM | 19 µM | 
0.2 µM·h | 0.301 µM | 100 ng/g | Cc1nc(N(C)Cc2ccccc2)nc(N[C@@H]2C[C@H](CO)[C@@H](O)[C@H]2O)c1-c1nc2cnccc2s1 | 25 µM | > 25 µM | 
0.2 µM·h | 0.007 µM | 104 ng/g | Cc1nc(N[C@H](C)c2ccccc2)nc(N[C@@H]2C[C@H](CO)[C@@H](O)[C@H]2O)c1-c1nc2cnccc2s1 | 25 µM | > 25 µM | 
0.1 µM·h | 0.222 µM | 77 ng/g | Cc1nc(N[C@@H](C)c2ccccc2)nc(N[C@@H]2C[C@H](CO)[C@@H](O)[C@H]2O)c1-c1nc2cnccc2s1 | 25 µM | > 25 µM | 
 | 6.2 µM |  | Cc1nc(NC(C)(C)c2ccccc2)nc(N[C@@H]2C[C@H](CO)[C@@H](O)[C@H]2O)c1-c1nc2cnccc2s1 | 25 µM | > 25 µM | 
 | 3.17 µM |  | Cc1ccc(C2(Nc3nc(C)c(-c4nc5cnccc5s4)c(N[C@@H]4C[C@H](CO)[C@@H](O)[C@H]4O)n3)CC2)cc1 | 25 µM | > 25 µM | 
0.1 µM·h | 0.114 µM | 116 ng/g | Cc1ccc([C@@H](C)Nc2nc(C)c(-c3nc4cnccc4s3)c(N[C@@H]3C[C@H](CO)[C@@H](O)[C@H]3O)n2)cc1 | 25 µM | > 25 µM | 
 | 0.222 µM |  | Cc1nc(N[C@H](C)c2ccc(F)cc2)nc(N[C@@H]2C[C@H](CO)[C@@H](O)[C@H]2O)c1-c1nc2cnccc2s1 | 25 µM | 25 µM | 
 | 0.017 µM |  | Cc1nc(N[C@H](C)c2ccc(-c3cnn(C)c3)cc2)nc(N[C@@H]2C[C@H](CO)[C@@H](O)[C@H]2O)c1-c1nc2cnccc2s1 | 25 µM | 25 µM | 
0.1 µM·h | 0.037 µM | 17 ng/g | COc1cc(OC)cc([C@@H](C)Nc2nc(C)c(-c3nc4cnccc4s3)c(N[C@@H]3C[C@H](CO)[C@@H](O)[C@H]3O)n2)c1 | 25 µM | 25 µM | 
0.5 µM·h | 0.017 µM | 506 ng/g | Cc1nc(N[C@H](C)c2ccccc2OC(F)(F)F)nc(N[C@@H]2C[C@H](CO)[C@@H](O)[C@H]2O)c1-c1nc2cnccc2s1 | 24 µM | 23 µM | 
1.6 µM·h | 0.016 µM | 1800 ng/g | Cc1nc(N[C@H](C)c2ccc(OC(F)(F)F)cc2)nc(N[C@@H]2C[C@H](CO)[C@@H](O)[C@H]2O)c1-c1nc2cnccc2s1 | 25 µM | > 25 µM | 6 µM
5.8 µM·h | 0.02 µM | 6000 ng/g | CCc1nccc2sc(-c3c(C)nc(N[C@H](C)c4ccc(OC(F)(F)F)cc4)nc3N[C@@H]3C[C@H](CO)[C@@H](O)[C@H]3O)nc12 | 7 µM | 7 µM | 
